Assays:
Renin [1] = molecular target: T1, Renin (Homo sapiens, UniProt P00797); experiment: Inhibitory activity against human plasma renin; assay type: cell-free
T1 sequence (P00797 whole entry): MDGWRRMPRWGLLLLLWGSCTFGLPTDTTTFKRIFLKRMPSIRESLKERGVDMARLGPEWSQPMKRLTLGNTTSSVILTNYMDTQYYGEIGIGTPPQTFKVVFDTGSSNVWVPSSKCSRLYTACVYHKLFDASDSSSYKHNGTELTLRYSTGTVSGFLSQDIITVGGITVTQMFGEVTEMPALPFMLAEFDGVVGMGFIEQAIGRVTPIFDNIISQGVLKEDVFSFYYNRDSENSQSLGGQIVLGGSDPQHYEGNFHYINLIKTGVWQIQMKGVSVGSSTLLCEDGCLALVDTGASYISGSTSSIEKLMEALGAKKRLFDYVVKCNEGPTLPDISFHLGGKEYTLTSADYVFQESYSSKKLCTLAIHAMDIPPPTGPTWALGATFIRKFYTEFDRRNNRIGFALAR

Renin [2] = molecular target: T1, Renin; experiment: Inhibitory activity against purified recombinant human renin
[3] = Distribution coefficient at pH 7.4; assay type: physicochemical; conditions: RP-HPLC, read-out: Log Kw
Summary of the method: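 Log Kw read as log D by HPLC in 20 mM MOPS buffer, pH 7.4, on an LC-ABZ column ([…]) fitted with an LC-ABZ precolumn (20x46 mm).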

SMILES	IC50 (Renin [1])	IC50 (Renin [2])	chromatographic logD [3]
c1ccc(COCCCOc2ccc([C@H]3CCNC[C@@H]3OCc3ccc4cccnc4c3)cc2)cc1 (racemic)	810 nM	12 nM	
O[C@@H]1CNC[C@H](OCc2ccc3ccccc3c2)[C@H]1c1ccc(OCCCOCc2ccccc2)cc1 (racemic)	1400 nM	6.4 nM	4.9
c1ccc(COCCCOc2ccc([C@H]3CCNC[C@@H]3OCc3ccc4cc(OCCN5CCOCC5)ccc4c3)cc2)cc1 (racemic)	1400 nM	22 nM	
COc1ccccc1COCCCOc1ccc([C@H]2CCNC[C@@H]2OCc2ccc3ccc(=O)[nH]c3c2)cc1 (racemic)	110 nM	8 nM	3.9
c1ccc(COCCCOc2ccc([C@H]3CCNC[C@@H]3OCc3ccc4ccc(OCCN5CCOCC5)cc4c3)cc2)cc1 (racemic)	130 nM	12 nM	5.6
c1ccc(COCCCOc2ccc([C@@H]3[C@@H](OCc4ccc5ccccc5c4)CNC[C@H]3OCCN3CCOCC3)cc2)cc1 (racemic)	380 nM	1.8 nM	
COc1ccccc1COCCCOc1ccc([C@H]2CCNC[C@@H]2OCc2ccc3cccnc3c2)cc1 (racemic)	160 nM	4 nM	
COc1ccccc1COCCCOc1ncc([C@H]2CCNC[C@@H]2OCc2cc(OC)c3ccccc3c2OC)cn1 (racemic)	160 nM	10 nM	4.1
O[C@H]1CNC[C@H](OCc2ccc3ccccc3c2)[C@H]1c1ccc(OCCCOCc2ccccc2)cc1 (racemic)	10000 nM	9 nM	
c1ccc(COCCCOc2ccc([C@H]3CCNC[C@@H]3OCc3ccc4ccccc4c3)cc2)cc1 (racemic)	1300 nM	5 nM	
c1ccc(COCCCOc2ccc([C@H]3[C@H](COCCN4CCOCC4)CNC[C@@H]3OCc3ccc4ccccc4c3)cc2)cc1 (racemic)	160 nM	3.3 nM	
O=S(=O)(O)OC[C@@H]1CNC[C@H](OCc2ccc3ccccc3c2)[C@H]1c1ccc(OCCCOCc2ccccc2)cc1 (racemic)	1900 nM	2.3 nM	
COc1ccccc1COCCCOc1ccc([C@H]2CCNC[C@@H]2OCc2ccc3c(c2)NCCC3)cc1 (racemic)	37 nM	0.67 nM	3.8
COc1ccccc1COCCCOc1ccc([C@H]2CCNC[C@@H]2OCc2cc(OC)c3ccccc3c2OC)cc1 (racemic)	12 nM	0.087 nM	5.4

The next lines start with the values.

IC50 (Renin [1])	IC50 (Renin [2])	chromatographic logD [3]	SMILES
8200 nM	820 nM	4.4	c1ccc(COCCCOc2ncc([C@H]3CCNC[C@@H]3OCc3ccc4ccccc4c3)cn2)cc1 (racemic)
330 nM	5.1 nM		c1ccc(COCCCOc2ccc([C@H]3CCNC[C@@H]3OCc3ccc4c(c3)NCCC4)cc2)cc1 (racemic)
110 nM	0.5 nM	4.7	COc1ccccc1COCCCOc1ccc([C@H]2CCNC[C@@H]2OCc2cc(OC)c3ccccc3c2OC)cn1 (racemic)
490 nM	0.4 nM	5.8	c1ccc(COCCCOc2ccc([C@H]3[C@H](CSc4ccncc4)CNC[C@@H]3OCc3ccc4ccccc4c3)cc2)cc1 (racemic)
7100 nM	590 nM	5.1	c1ccc(COCCCOc2ccc([C@H]3CCNC[C@@H]3OCc3ccc4ccccc4c3)cn2)cc1 (racemic)
190 nM	0.92 nM		c1ccc(COCCCOc2ccc([C@H]3[C@H](Cn4cncn4)CNC[C@@H]3OCc3ccc4ccccc4c3)cc2)cc1 (racemic)
